One series relates to TNF. To be noted: read-out: EC50, inhibition of NF-κB; cited from earlier work.
In another series the target is T1, TNFR1 (Homo sapiens, UniProt P19438).
T1 sequence (P19438 30-455): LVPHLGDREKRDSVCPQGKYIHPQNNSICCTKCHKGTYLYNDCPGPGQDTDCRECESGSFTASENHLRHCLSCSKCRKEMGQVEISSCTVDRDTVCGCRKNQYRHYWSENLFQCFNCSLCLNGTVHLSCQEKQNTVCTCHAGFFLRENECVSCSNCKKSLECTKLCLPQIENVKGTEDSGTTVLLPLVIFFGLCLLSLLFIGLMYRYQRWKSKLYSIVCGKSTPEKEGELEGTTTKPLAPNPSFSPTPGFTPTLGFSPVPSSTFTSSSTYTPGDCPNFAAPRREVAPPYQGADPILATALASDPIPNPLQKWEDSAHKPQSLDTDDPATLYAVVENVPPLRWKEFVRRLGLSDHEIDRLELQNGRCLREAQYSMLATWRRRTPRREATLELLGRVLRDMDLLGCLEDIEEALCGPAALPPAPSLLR
The series is described as follows: IκB degradation assay. In kind it is cell-based. Conditions: HEK293 cells, 0.01 to 500 nM. In a few lines:
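HEK293 seeded at 0.4 million/mL in six-well plates overnight, then given compound 0.01–500 nM or DMSO for 2 h, then TNF 10 ng/mL for 30 min. Lysis in native buffer with protease inhibitor, 30 min on ice; BCA. 80 μg protein run on SDS–PAGE, immunoblotted for IκBα and β-actin. Bands quantified by densitometry (n = 3).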

The next series has as its system HEK293 cells. The series is described as follows: MTT cytotoxicity assay. Format: cell-based. Conditions: 0.0001 nM–10 μM, 24 h. Summed up:
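HEK293 plated at 7500 cells/well and grown 24 h at 37 °C, 5% CO2. Exposed to compound 0.0001 nM–10 μM for 24 h at 37 °C. Viability read by MTT on a multimode plate reader.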
(Tetrazolium dyes change colour on reduction, which living cells bring about.)

The next series concerns TRADD. The series is described as follows: TRADD-induced NF-κB activation assay. In kind it is cell-based. To be noted: HEK293 cells overexpressing TRADD, 0.01 to 500 nM, without TNF. In a few lines:
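HEK293 (0.8 million/well, six-well) transfected with 1 μg NF-κB firefly reporter, 0.1 μg Renilla reporter, 1 μg TRADD plasmid and 0.4 μg empty vector (2.5 μg total); controls received empty vector instead of TRADD. Replated at 7500 cells/well after 3 h. Compound 0.01–500 nM or DMSO added 5 h later. Dual luciferase read 24 h post-treatment. Means ± SD, three experiments.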

The subject of series [1] is IL-1α-induced NF-κB activation. Put plainly: IL-1α-induced NF-κB activation assay. Format: cell-based. To be noted: HEK293 cells, IL-1α 10 ng/mL, 0.01 to 500 nM, 24 h. In a few lines: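 HEK293 cells were transfected with NF-κB firefly/Renilla luciferase reporters and replated next day at 7500 cells/well in phenol red–free DMEM. Compound 0.01–500 nM or DMSO was incubated with or without IL-1α 10 ng/mL for 24 h at 37 °C. Sequential firefly and Renilla luminescence read with Dual-Glo reagents. Means ± SD of three experiments.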

In a further series the target is T2, TNFR2 (Homo sapiens, UniProt P20333).
T2 sequence (P20333 23-461): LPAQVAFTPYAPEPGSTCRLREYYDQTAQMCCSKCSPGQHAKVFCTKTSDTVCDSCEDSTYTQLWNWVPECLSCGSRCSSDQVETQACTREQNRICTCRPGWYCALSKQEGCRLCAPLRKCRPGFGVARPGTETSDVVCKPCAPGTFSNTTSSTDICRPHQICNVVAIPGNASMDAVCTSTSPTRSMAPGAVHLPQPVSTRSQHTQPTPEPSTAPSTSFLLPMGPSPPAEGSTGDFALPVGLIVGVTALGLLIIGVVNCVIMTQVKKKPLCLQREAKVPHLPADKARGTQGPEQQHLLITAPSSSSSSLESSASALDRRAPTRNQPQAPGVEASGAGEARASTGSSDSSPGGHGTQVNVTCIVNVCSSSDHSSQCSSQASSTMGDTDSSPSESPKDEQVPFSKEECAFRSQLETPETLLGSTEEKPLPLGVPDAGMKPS
The series is described as follows: RelB transcription factor activity assay. In kind it is cell-based. Conditions: HUVEC cells, 250 nM, densitometry. In a few lines: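 HUVEC grown on gelatin-coated dishes in EGM-2 with 2% FBS, plated 1 million/well overnight, then transfected with 0.5 μg membrane TNF plasmid. After 6 h, medium replaced and compound (250 nM) added overnight. Lysates in native buffer, BCA, SDS–PAGE, immunoblotted for RelB; bands quantified by densitometry.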

Series [2] in a line: Solubility by dynamic light scattering. In kind it is physicochemical.

The source of these data is PMC10288500 (ACS Bio & Med Chem Au, 2023).

By EC50 is commonly meant the midpoint of the concentration-response curve. Regarding `Cc1ccc(C)c(Cn2c(C(O)c3ccncc3)nc3ccc(-c4cnn(C)c4)cc32)c1` (stereo not shown) [UCB-9260], in the series with TNF, the EC50 is 250 nM.

With `COc1cc(C(=O)NS(=O)(=O)c2ccccc2C)ccc1Cc1cn(C)c2ccc(NC(=O)OC3CCCC3)cc12` [zafirlukast], the “extent of inhibition of TNF-induced IκB degradation” value at TNFR1 is listed as “partially inhibited”. Moreover, the “cytotoxicity (MTT)” value with HEK293 cells is listed as “No appreciable cytotoxicity”. For the same molecule, in the series on TRADD, the “effect on TRADD-induced NF-κB activation” value was “little effect”. Besides, the “effect on IL-1α-induced NF-κB activation” value in series [1] is given as “failed to mitigate”. Further, the “effect on membrane TNF-TNFR2-induced activation of RelB” value at TNFR2 is reported as “minimal effect”. The “aggregation by DLS at 200 μM” value in series [2] is recorded as “aggregation”.
